DNMT1 inh: human DNMT1 methyltransferase inhibitors, primary screen, biochemical, molecular beacon, fluorescence, HinP1I cleavage, uHTS | DNA (cytosine-5)-methyltransferase 1 (Homo sapiens), P26358 | inhibition (reported as % activation of signal), % at 10 µM | hit rate 0.83% among 360,000; in the data active = inhibition above about 50%
SUMO1 PPI mod: modulators of SUMO1 protein-protein interactions, primary screen, biochemical, uHTS; Small ubiquitin-related modifier 1 (Homo sapiens), P63165; SUMO1 binding to a labelled peptide, TR-FRET, 1 h; inhibition, % at 20 µM; hit rate 0.33% among 360,000; in the data active = inhibition above about 37%
Target sequence (P63165 whole entry, looked up): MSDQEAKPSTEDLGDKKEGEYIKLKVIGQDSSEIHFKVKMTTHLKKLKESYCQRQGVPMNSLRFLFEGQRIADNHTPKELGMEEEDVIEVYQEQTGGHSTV
Scp1 inh: Scp-1 phosphatase inhibitors, primary screen, biochemical, colorimetric, uHTS. Carboxy-terminal domain RNA polymerase II polypeptide A small phosphatase 1 (Homo …. Recombinant Scp1, phosphopeptide, malachite green phosphate absorbance. inhibition, % at 20 µM. hit rate 0.88% among 340,000. AID 493091, 2011;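 active = inhibition above about 50% at 20 µM, limit read from the data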
Target sequence (Q9GZU7 76-261 limits assumed): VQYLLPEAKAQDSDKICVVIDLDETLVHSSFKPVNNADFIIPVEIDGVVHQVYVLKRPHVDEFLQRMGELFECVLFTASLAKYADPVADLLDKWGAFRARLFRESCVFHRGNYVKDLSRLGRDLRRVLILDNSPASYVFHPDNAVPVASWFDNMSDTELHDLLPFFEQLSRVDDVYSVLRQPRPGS
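Test system: SCP-1 phosphatase catalytic domain, residues 76-261; measured by: colorimetric phosphate reagent with accelerator and stabiliser, absorbance at 630 nm; timing: enzyme reaction 45 min at room temperature, colour 5 min, stabilisation 30 min; also added: Phosphorylated 17-residue peptide substrate; compound dosing: one concentration, 20 µM, with 1.0% DMSO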
STEP block: STEP phosphatase inhibitors, primary screen, biochemical, fluorescence intensity, uHTS; Tyrosine-protein phosphatase non-receptor type 5 (Homo sapiens), P54829; recombinant STEP, OMFP fluorogenic substrate; inhibition, % at 20 µM; hit rate 0.25% among 360,000; AID 588621, 2011;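 active = inhibition at 20 µM, scaled per plate between control wells, above about 37%, limit read from the data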
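System: STEP (striatal-enriched tyrosine phosphatase) enzyme, cell-free; medium: Bis-Tris pH 6.0 buffer with DTT, detergent; dosing: 20 µM, 1% DMSO; times: reaction 20 min, ambient temperature; detection: fluorescence, 480/540 nm; read-out basis: normalized % inhibition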
LMPTP inh: LMPTP phosphatase inhibitors, primary screen, biochemical, fluorescence intensity, uHTS | recombinant LMPTP-A, OMFP fluorogenic substrate | inhibition, % at 20 µM | hit rate 0.22% among 360,000;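 active = compounds that cut the enzyme signal by at least half of the control window in the single-dose screen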
Target sequence (P24666 whole entry, looked up): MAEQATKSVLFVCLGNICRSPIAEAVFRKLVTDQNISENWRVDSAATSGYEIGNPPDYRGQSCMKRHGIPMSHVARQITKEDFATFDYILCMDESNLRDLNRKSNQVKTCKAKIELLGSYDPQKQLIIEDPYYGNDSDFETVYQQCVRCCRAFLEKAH
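Buffer or medium: Bis-Tris pH 6.0, DTT, detergent; Assay system: LMPTP-A enzyme; Quantity: 0.625 nM enzyme; Detection: endpoint fluorescence intensity; Times: 50 min dark incubation at room temperature; Controls: substrate-only low control, DMSO enzyme-plus-substrate high control; Doses: single 20 µM dose; Read-out: percent inhibition versus substrate-only and uninhibited controls; Reagent: 400 µM OMFP.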
A number is an active result; 0 = inactive; - = no result shown. Shown are actives, neighbours in structure and some others; about 1.7% of the full set was active somewhere.

SMILES | DNMT1 inh | SUMO1 PPI mod | Scp1 inh | STEP block | LMPTP inh
CCc1ccc(CN(C)C(=O)c2cc(COc3cncc(Cl)c3)on2)cc1 | 0 | 0 | - | 0 | 0
N#Cc1ccccc1OCCN1C(=O)c2ccccc2C1=O | 0 | 0 | 0 | 0 | 0
Cc1ccccc1NC(=O)CSc1nnc(-c2ccco2)c(-c2ccco2)n1 | 105.6 | 0 | 68.2 | 0 | 0
CCSc1ccc(C(=O)NCC(=O)O)cc1 | 0 | 0 | 0 | 0 | 0
COc1cc(OC)c2c(O)c3c(c(-c4c5c(c(O)c6c(OC)cc(OC)cc46)CO[C@@H](C)[C@H]5O)c2c1)[C@H](O)[C@H](C)OC3 | 100 | 0 | 55 | 0 | 51
O=C(Nc1ccc2c(c1)C(=O)NC2=O)c1ccc2ncsc2c1 | 0 | 41.7 | 0 | 0 | 0
COc1ccccc1Nc1nc(-c2ccc3c(c2)NC(=O)CO3)cs1 | 0 | 0 | 0 | 0 | 0
Cn1c[n+](C)cc1-c1ccc(/C(N)=N/O)cc1 | 0 | 0 | 0 | 0 | 0
O=C(c1cccc(-n2cccc2)c1)N1CCN(S(=O)(=O)c2c(F)cccc2F)CC1 | 0 | 0 | 0 | 0 | 0
O=C(CCN1CCc2ccccc2C1)c1ccc2c(c1)OCCO2 | 0 | 0 | 0 | 0 | 0
CCCC[C@@H]1CNC(=O)C(=O)N1CCCC | - | 49.3 | - | - | 0
O=C(CSc1nnc2ccc(-c3ccco3)nn12)Nc1ccccc1F | 0 | 0 | 0 | 0 | 53
COc1ccc(OC)c(NC(=O)COC(=O)c2c3c(nc4ccccc24)CCCC3)c1 | 0 | 0 | 0 | 0 | 0
CC(=O)Nc1ccc(S(=O)(=O)N2CCN(c3nc(NC4CCCC4)c4ccccc4n3)CC2)cc1 | 0 | 0 | 0 | 0 | 63
O=c1/c(=C\c2cc([N+](=O)[O-])cc([N+](=O)[O-])c2O)sc2nc3ccccc3n12 | 0 | 0 | 80.3 | 0 | 0
Oc1ccc(N=Cc2ccc(O)c(O)c2)cc1 | 65.4 | 50.8 | 0 | 0 | 0
O=C(O)c1ccc(N=Nc2c(O)ccc3ncccc23)cc1 | 0 | 0 | 73.2 | 0 | 0
CCOc1ccc(C2NCCc3cc(OC)c(OC)cc32)cc1OC (stereo unspecified) | 0 | 0 | 0 | 0 | 0
CC[C@]12c3[nH]c4ccccc4c3CCN1C(=O)C(CC(=O)NCc1ccc(OC)c(OC)c1)C[C@@H]2C(=O)N1CCN(C(=O)C2CC2)CC1 (stereo partly specified) | 0 | 0 | 0 | 0 | 0
COc1cc(C2/C(=C(\O)c3ccc4c(c3)CC(C)O4)C(=O)C(=O)N2CC2CCCO2)cc(OC)c1OC (stereo unspecified) | 0 | 0 | 0 | 0 | 0
Cc1cc(C)cc(OCC(=O)OC(C)C(=O)Nc2ccc(Cl)cn2)c1 (stereo unspecified) | 0 | 0 | 0 | 0 | 0
O=C(/C=C/c1ccc(F)cc1)NC(=S)NNC(=O)c1cnccn1 | 0 | 0 | 68.8 | 0 | 0
O=C(Nc1cccc(C(F)(F)F)c1)c1ccc2nc(-c3ccco3)c(-c3ccco3)nc2c1 | 85 | 0 | 84 | 0 | 0
O=C1NN=C(CSc2n[nH]c(=S)s2)CS1 | 0 | 50 | 0 | 0 | 0
O=C(O)c1cc(O)c2c(c1)[C@@H]([C@H]1c3cc(C(=O)O)cc(O)c3C(=O)c3c(O[C@@H]4O[C@H](CO)[C@@H](O)[C@H](O)[C@H]4O)cccc31)c1cccc(OC3O[C@H](CO)[C@@H](O)[C@H](O)[C@H]3O)c1C2=O (stereo partly specified) | 98 | 119 | 92 | 98 | 92
SMILES | DNMT1 inh | SUMO1 PPI mod | Scp1 inh | STEP block | LMPTP inh
COc1ccc2nc(COC(=O)c3cccc([N+](=O)[O-])c3)c(C(C)=O)[n+]([O-])c2c1 | 0 | 0 | 0 | 0 | 0
O=C1c2ccccc2C(=O)N1/N=C/c1ccc(O)c(O)c1O | 0 | 0 | 0 | 0 | 68
CC(C)C[C@@H](CN1CCCC1CN1C(=S)NC[C@@H]1Cc1ccccc1)N1C[C@H](Cc2ccccc2)N(CCc2ccccc2)C1=S (stereo partly specified) | - | 0 | - | - | 0
CN(C)S(=O)(=O)c1cccc(NC(=O)CCc2c[nH]c3ccccc23)c1 | 0 | 0 | 0 | 0 | 0
CN1CCN2c3ccccc3CC(C#N)(C#N)C2C1 (stereo unspecified) | 0 | 0 | - | 0 | 0
Cc1nc(N=Nc2ccc(O)cc2)n[nH]1 | 0 | 0 | 81.3 | 0 | 0
Oc1cccc(/C=N/Nc2nn3cnnc3c3ccccc23)c1 | 0 | 84 | 0 | 0 | 0
O=C(Nc1cccnc1Cl)c1cc2c(s1)-c1ccccc1OC2 | 0 | 0 | 0 | 0 | 0
COc1ccc(C(CC(=O)O)NS(=O)(=O)c2ccc3c(c2)NC(=O)CO3)cc1 (stereo unspecified) | 0 | 0 | 0 | 0 | 0
COc1ccc(S(=O)(=O)CCC(=O)N2CCN(c3ccc([N+](=O)[O-])cc3)CC2)cc1 | 0 | 0 | 0 | 0 | 0
CC[n+]1c(/C=C/c2ccc(OC(C)=O)c(OC)c2)ccc2ccccc21 | 0 | 0 | 55 | 0 | 0
CC(=O)Nc1ccc(NC(=O)c2cc(-c3cc(C)c(C)cc3O)n[nH]2)cc1 | 0 | 40 | 0 | 0 | 0
Cc1cc(C)n(CCC(=O)N2c3ccccc3CC2C)n1 (stereo unspecified) | 0 | 0 | 0 | 0 | 0
COc1ccc(COC[C@H](C)[C@H](O)[C@@H](C)[C@H]2OC(=O)[C@@H]2C)cc1 | 0 | 38 | 0 | 0 | 0
CCOC(=O)Nc1cc2c(c(N)n1)N=C(c1ccccc1)CN2 | 53.4 | 0 | 0 | 0 | 0
CCCCN1/C(=C/c2ccc3ccccc3[n+]2CC)Sc2ccccc21 | 0 | 0 | 0 | 0 | 0
O=C(C[C@H]1CC[C@@H]2[C@H](COC[C@H](O)CN2C(=O)c2cnccn2)O1)NCc1ccc(Cl)cc1 | - | 0 | - | - | 0
C#CNC(=O)C1(CC=C)CCNCC1 | 0 | 0 | 0 | 0 | 0
COc1ccc(S(=O)(=O)N2CCOCC2)cc1NC(=O)/C=C/c1ccccc1 | 0 | 0 | 0 | 0 | 0
Cc1ccc(NC(=O)c2cc(-c3ccc(C)o3)nc3ccccc23)cc1 | 0 | 0 | 0 | 0 | 0
O=[N+]([O-])c1nn(-c2ccc(Cl)cc2)n(O)c1=NCc1cccnc1 | 0 | 0 | 0 | 0 | 0
Cc1ccc(S(=O)(=O)/N=C2\C=C(Nc3cccc(C(=O)O)c3)C(=O)c3ccccc32)cc1 | 59.9 | 0 | 0 | 0 | 0
CCN(CC)C(=O)c1ncn(C)c1C(=O)N(CC)CC | 0 | 0 | 92 | 0 | 0
CCOC(=O)Nc1sc(C)nc1-c1ccccc1 | 0 | 0 | 0 | 0 | 0

High-throughput results as filed in PubChem.
